{"data": "Measured values from different studies", "SIRT6": "NAD-dependent protein deacylase sirtuin-6 (SIRT6, Homo sapiens, UniProt Q8N6T7)", "Cacna1b": "Voltage-dependent N-type calcium channel subunit alpha-1B (Cacna1b, Rattus norvegicus, UniProt Q02294)", "note": "Each line is one published result; the experiments were not run side by side."}
{"SMILES": "C/C(=C\\C(=O)OCCCCCCCCC(=O)O)C[C@@H]1OC[C@H](C[C@@H]2O[C@H]2[C@@H](C)[C@H](C)O)[C@@H](O)[C@H]1O", "target": "C-C chemokine receptor type 5 (CCR5, Homo sapiens, UniProt P51681)", "test": "calcium signal, antagonist", "test system": "U87/CD4/CCR5", "conditions": "20 µM", "inhibition": "76%"}
{"SMILES": "COc1ccc(CONC(=O)c2ccc(C(N)=O)cc2)cc1", "target": "SIRT6", "test": "enzyme activity, inhibitor, fluorescence", "conditions": "100 µM", "inhibition": "78.2%"}
{"SMILES": "Ic1cccc2cnccc12", "target": "Poly [ADP-ribose] polymerase 2 (PARP2, Homo sapiens, UniProt Q9UGN5)", "test": "enzyme activity, inhibitor", "conditions": "10 µM", "inhibition": "40%"}
{"SMILES": "CCN(Cc1ccccc1C(F)(F)F)C(=O)C1CCN(S(=O)(=O)c2ccc3[nH]ncc3c2)CC1", "target": "Cacna1b", "test": "ligand displacement, radioligand", "conditions": "10 µM", "inhibition": "2%"}
{"SMILES": "O=C(Nc1ccc(S(=O)(=O)N2CCC(Cl)CC2)cc1)c1ccc([N+](=O)[O-])o1", "target": "Voltage-dependent L-type calcium channel subunit alpha-1C (Cacna1c, Rattus norvegicus, UniProt P22002)", "test": "ligand displacement, radioligand", "conditions": "10 µM", "inhibition": "24%"}
{"SMILES": "NC(=O)c1ccc(C(=O)NOCc2ccc(Oc3ccccc3)cc2)cc1", "target": "SIRT6", "test": "enzyme activity, inhibitor, fluorescence", "conditions": "100 µM", "inhibition": "89.1%"}
{"SMILES": "O=C(c1ccc(F)cc1)N(Cc1ccccc1)C1CCCCC1", "target": "Cacna1b", "test": "cell-free assay", "conditions": "10 µM", "inhibition": "5%"}
{"SMILES": "NC(=O)c1ccc(C(=O)NOCc2ccccc2Br)cc1", "target": "SIRT6", "test": "enzyme activity, inhibitor, fluorescence", "conditions": "100 µM", "inhibition": "79.7%"}
{"SMILES": "CC/C(=N\\NC(=O)NCc1cccc(O)c1)c1ccc(O)c(C)c1O", "target": "ALK tyrosine kinase receptor (ALK, Homo sapiens, UniProt Q9UM73, G1202R)", "test": "enzyme activity, inhibitor", "conditions": "0.1 µM", "inhibition": "-1.5%"}
